# Assay outcomes deposited in PubChem BioAssay by Johns Hopkins Ion Channel Center.
# KCNK3 inh = human KCNK3 channel inhibitors, primary screen, CHO cells, FluxOR thallium flux, B-score; Potassium channel subfamily K member 3 (Homo sapiens), O14649; FluxOR fluorescence; hits give low values; B-score at 10 µM; hit rate 0.84% among 340,000;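 active = B-score under library mean minus 4 SD, starting fluorescence ratio at most library mean plus 5 SD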;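 also: more negative B-score means stronger inhibition of thallium flux through KCNK3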
# KCNQ1 inh = inhibitors of human KCNQ1 channel, primary screen, cell-based, thallium flux, high-throughput; CHO-K1 KCNQ1, FluxOR thallium flux fluorescence; hits give high values; hit rate 1.3% among 310,000; B-score at 10 µM;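 active = compounds whose thallium flux B-score, printed positive for inhibition, exceeds three library SD while starting fluorescence stays within three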;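 also: channel opened by potassium depolarization with thallium stimulus after 20 min compound exposure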
# Kir21 inh = inhibitors of mouse Kir2.1 inward-rectifier potassium channel; Inward rectifier potassium channel 2 (Mus musculus), P35561; HEK293-Kir2.1, FluxOR thallium flux fluorescence; hits give low values; B-score at 10 µM; hit rate 0.85% among 310,000;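 active = fluorescence ratio B-score at or below minus 3 SD of library scores, with starting-brightness B-score within 2 SD, cut at about -4.2 in these data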;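 also: channel flux triggered by added potassium and thallium sulfate stimulus; B-score of peak minus minimum fluorescence over baseline after thallium stimulus; more negative B-score means stronger Kir2.1 block with less thallium influx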
# KCNQ1 pot = potentiators or activators of KCNQ1 channel, primary screen, cell-based, thallium flux, high-throughput; Potassium voltage-gated channel subfamily KQT member 1 (Homo sapiens), P51787; CHO-K1 KCNQ1, thallium flux FluxOR fluorescence; hits give high values; B-score at 10 µM; hit rate 0.35% among 310,000; AID 2648, 2010;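 active = fluorescence ratio B-score, a plate-corrected score, at least three library SD, with initial intensity B-score within 5 SD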
#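 System: Stable KCNQ1 CHO-K1 line | Incubation: 90 min dye loading and 20 min compound exposure, both at room temperature | Measure: Ratio B score | Medium: Assay buffer for compound exposure, DMSO matched across wells | Compound dosing: Single-concentration screen | Probe or stimulus: K+/Tl+ depolarizing stimulus | Measured by: Kinetic FluxOR fluorescence, 10 s baseline plus 110 s post-stimulus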
# hERG rescue = hERG rescue from dofetilide block, primary screen, cell-based, CHO-hERG, FluxOR thallium flux, dofetilide IC70; Voltage-gated inwardly rectifying potassium channel KCNH2 (Homo sapiens), Q12809; dofetilide IC70 present; activation (rescue from dofetilide block), less the hit threshold, % at 10 µM; hit rate 0.51% among 310,000;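 active = activation above the mean of controls blocked by dofetilide plus 5 SD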;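 also: thallium influx through hERG after potassium depolarization seen as dye fluorescence rise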
# KCNK9 block = KCNK9 potassium channel inhibitors, primary screen, HEK293 cells, thallium flux. AID 488922, 2010. FluxOR thallium flux fluorescence; hits give low values. Potassium channel subfamily K member 9 (Homo sapiens), Q9NPC2. hit rate 1.2% among 310,000. B-score at 10 µM;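 active = ratio B-score over 3 SD below the library mean, with starting fluorescence within 5 SD of its mean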;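 also: negative B-score means less thallium flux so channel inhibition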
# * hit, by the source's call; i = inactive; · = not tested or not shown. The list is not random: actives were taken first. Their share in the collection is about 3.7%.
SMILES,KCNK3 inh,KCNQ1 inh,Kir21 inh,KCNQ1 pot,hERG rescue,KCNK9 block
O=C(O)c1ccccc1-c1ccccc1C(=O)NCc1cccc(C(F)(F)F)c1,i,i,2,i,-10,i
CCN(CC(=O)Nc1cccc(OC)c1)CC(=O)Nc1cccc2ccccc12,i,·,·,·,·,·
CC1CCCCC1NC(=O)COC(=O)c1c2c(nc3ccccc13)/C(=C\c1ccco1)CC2 (stereo unspecified),-11*,·,·,·,·,·
O=C(COc1ccccc1[N+](=O)[O-])Nc1ccccc1N1CCCC1,i,i,-0.8,i,-10,i
CCOC(=O)c1c(-c2ccccc2)csc1NC(=S)NC,i,i,-0.92,38*,8.9*,i
Cc1ccc(NC(=O)CCCSc2ccccc2)cc1S(=O)(=O)N1CCOCC1,i,i,0.28,i,-1,i
COc1ccc(C(=O)C2CCCN(Cc3ccc4nonc4c3)C2)c(OC)c1 (stereo unspecified),i,i,-5.2*,i,-16,i
CC(=O)c1ccc(NC(=O)c2ccc3nc(-c4ccco4)c(-c4ccco4)nc3c2)cc1,-11*,i,-0.28,i,-7,i
CCOc1ccc(NC(=S)NC2CC3CCC(C2)N3Cc2ccco2)cc1 (stereo unspecified),i,i,1,i,-18,-7.2*
CC(C)N1CCc2c(sc(NC(=O)c3cc4cc([N+](=O)[O-])ccc4s3)c2C(N)=O)C1,i,6*,-0.06,i,-13,i
Cc1ccc(N(CC(=O)Nc2cc(Cl)ccc2Oc2ccccc2)S(C)(=O)=O)cc1C,i,i,0.77,i,-6,-7.5*
COc1ccccc1/C=C(/NC(=O)c1ccccc1)C(=O)NCCN1CCOCC1,i,i,0.7,i,-11,i
CCCCn1nnc(NC(=O)c2ccc(-c3cccc([N+](=O)[O-])c3)o2)n1,·,i,0.46,i,22*,i
Cc1occc1C(=O)N1CCCC(CO)(Cc2ccc(F)cc2F)C1 (stereo unspecified),i,i,-0.14,i,-11,i
CCOC(=O)N1CCC(NC(=O)CN(c2ccc(C(C)C)cc2)S(=O)(=O)c2c(C)nn(C)c2C)CC1,i,i,0.02,i,-5,i
CCN1C(=NCCc2cccs2)N[C@@H](c2cccs2)C(C(=O)OC)=C1C,i,i,-6*,i,-13,i
Oc1c(Cl)cc(Cl)cc1Sc1cc(Cl)cc(Cl)c1O,·,i,0.96,105*,43*,i
CCCN1C(=O)/C(=C/c2ccc(C)s2)NC1=S,i,i,0.44,32*,32*,i
CCC(C)(C)NC(=O)C(c1ccncc1)N(C(=O)Cn1nnc2ccccc21)c1cc2c(cc1C(C)=O)OCO2 (stereo unspecified),i,i,0.66,i,-5,i
CCOC(=O)CCCNC(=O)CSc1nc2ccc(OCC)cc2[nH]1,i,i,1.5,i,7.2*,i
CC(=O)c1cccc(NC(=S)NC(=O)c2cccc(C)c2)c1,i,i,0.69,i,-8,i
O=C1NC(=O)C2(Br)Nc3ccc(Br)cc3C(=O)C2N1 (stereo unspecified),i,·,·,·,·,·
CCN(CC)C1=N/C(=C\c2ccco2)C(=O)N1c1ccccc1,i,i,0.8,i,-12,i
COc1ccc(C2=NN(C(=O)CN3CCCCC3)C(c3ccc(C)cc3)C2)cc1 (stereo unspecified),i,6*,-1.6,i,-10,i
COC(=O)C1CCN(S(=O)(=O)c2ccc(Br)s2)CC1,i,·,·,·,·,·
CCCCCSc1nnc2c(n1)OC(c1cccn1C)N(C(C)=O)c1ccccc1-2 (stereo unspecified),i,i,-0.08,i,-11,-9.7*
